Source: ChEMBL document CHEMBL4270599, “Synthesis of a 3'-C-ethynyl-β-d-ribofuranose purine nucleoside library: Discovery of C7-deazapurine analogs as potent antiproliferative nucleosides” (Eur J Med Chem, 2018)

Legend:
SF-539 = assay: Growth inhibition of human SF539 cells assessed as cell growth at 10^-8 M incubated for 48 hrs by sulforhodamine B assay relative to control; type: functional; conditions: SF-539, 48 h, read-out: Activity
KM12 = assay: Growth inhibition of human KM12 cells assessed as cell growth at 10^-8 M incubated for 48 hrs by sulforhodamine B assay relative to control; type: functional; conditions: KM12, 48 h, read-out: Activity
SK-MEL-28 = assay: Growth inhibition of human SK-MEL-28 cells assessed as cell growth at 10^-6 M incubated for 48 hrs by sulforhodamine B assay relative to control; type: functional; conditions: SK-MEL-28, 48 h, read-out: Activity
HOP-62 [1] = assay: Growth inhibition of human HOP62 cells assessed as cell growth at 10^-6 M incubated for 48 hrs by sulforhodamine B assay relative to control; type: functional; conditions: HOP-62, 48 h, read-out: Activity
Hs-578T = assay: Cytotoxicity against human Hs 578T cells after 48 hrs by SRB assay; type: functional; conditions: for GI50: read-out: GI50; for TGI: read-out: TGI; for CC50: read-out: pLC50 (the source's name) (converted)
DU-145 = assay: Growth inhibition of human DU145 cells assessed as cell growth at 10^-6 M incubated for 48 hrs by sulforhodamine B assay relative to control; type: functional; conditions: DU-145, 48 h, read-out: Activity
CCRF-CEM [2] = assay: Antiproliferative activity against human CEM cells after 72 hrs by Coulter counter method; type: functional, cell-based
Procedure, shortened: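 Cell count assay in 96-well microtiter plates; (5–7.5) × 10⁴ tumor cells per well plus test compound. Cells proliferated at 37 °C in humidified CO₂-controlled atmosphere, 48 h for murine leukemia L1210, 72 h for human lymphocytic CEM and cervix carcinoma HeLa. Counted by Coulter counter; IC₅₀ is the concentration that inhibits proliferation by 50%.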

MCF7 = assay: Growth inhibition of human MCF7 cells assessed as cell growth at 10^-6 M incubated for 48 hrs by sulforhodamine B assay relative to control; type: functional; conditions: MCF7, 48 h, read-out: Activity
NCI-H460 = assay: Cytotoxicity against human NCI-H460 cells after 48 hrs by SRB assay; type: functional; conditions: NCI-H460, 48 h; for TGI: read-out: TGI
SW-620 = assay: Growth inhibition of human SW620 cells assessed as cell growth at 10^-7 M incubated for 48 hrs by sulforhodamine B assay relative to control; type: functional; conditions: SW-620, 48 h, read-out: Activity
HCT-15 = assay: Growth inhibition of human HCT15 cells assessed as cell growth at 10^-6 M incubated for 48 hrs by sulforhodamine B assay relative to control; type: functional; conditions: HCT-15, 48 h, read-out: Activity
NCI/ADR-RES = assay: Growth inhibition of human NCI/ADR-RES cells assessed as cell growth at 10^-8 M incubated for 48 hrs by sulforhodamine B assay relative to control; type: functional; conditions: read-out: Activity
HUVEC = assay: Antiproliferative activity against HUVEC cells after 4 days by Coulter counter method; type: cell-based; conditions: Homo sapiens, 96 h
Procedure, shortened: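 Primary HUVEC, primary HMVEC-d and the HMEC-1 line seeded at 20,000 cells/well in gelatin-coated plates in EC growth medium (EGM2). After overnight incubation, 5-fold compound dilutions added. Cells proliferated four days with compound, then trypsinized and counted by Coulter counter to derive IC₅₀.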

OVCAR-5 = assay: Growth inhibition of human OVCAR5 cells assessed as cell growth at 10^-8 M incubated for 48 hrs by sulforhodamine B assay relative to control; type: functional; conditions: OVCAR-5, 48 h, read-out: Activity
RXF 393 = assay: Cytotoxicity against human RXF393 cells after 48 hrs by SRB assay; type: functional; conditions: RXF 393, 48 h; for GI50: read-out: GI50; for TGI: read-out: TGI
NCI-H322M = assay: Growth inhibition of human NCI-H322M cells assessed as cell growth at 10^-7 M incubated for 48 hrs by sulforhodamine B assay relative to control; type: functional; conditions: read-out: Activity
UACC-257 = assay: Growth inhibition of human UACC257 cells assessed as cell growth at 10^-5 M incubated for 48 hrs by sulforhodamine B assay relative to control; type: functional; conditions: UACC-257, 48 h, read-out: Activity
HOP-62 [3] = assay: Growth inhibition of human HOP62 cells assessed as cell growth at 10^-7 M incubated for 48 hrs by sulforhodamine B assay relative to control; type: functional; conditions: HOP-62, 48 h, read-out: Activity
CCRF-CEM [4] = assay: Cytotoxicity against human CCRF-CEM cells after 48 hrs by SRB assay; type: functional; conditions: for GI50: read-out: GI50; for CC50: read-out: LC50 (the source's name)
CCRF-CEM [5] = assay: Growth inhibition of human CCRF-CEM cells assessed as cell growth at 10^-6 M incubated for 48 hrs by sulforhodamine B assay relative to control; type: functional; conditions: read-out: Activity
Malme-3M = assay: Growth inhibition of human MALME-3M cells assessed as cell growth at 10^-5 M incubated for 48 hrs by sulforhodamine B assay relative to control; type: functional; conditions: read-out: Activity
M14 [6] = assay: Growth inhibition of human M14 cells assessed as cell growth at 10^-5 M incubated for 48 hrs by sulforhodamine B assay relative to control; type: functional; conditions: M14, 48 h, read-out: Activity
U-251 = assay: Growth inhibition of human U251 cells assessed as cell growth at 10^-7 M incubated for 48 hrs by sulforhodamine B assay relative to control; type: functional; conditions: U-251, 48 h, read-out: Activity
BT-549 = assay: Growth inhibition of human BT549 cells assessed as cell growth at 10^-5 M incubated for 48 hrs by sulforhodamine B assay relative to control; type: functional; conditions: BT-549, 48 h, read-out: Activity
NCI-H23 = assay: Growth inhibition of human NCI-H23 cells assessed as cell growth at 10^-6 M incubated for 48 hrs by sulforhodamine B assay relative to control; type: functional; conditions: NCI-H23, 48 h, read-out: Activity
TK-10 = assay: Growth inhibition of human TK10 cells assessed as cell growth at 10^-5 M incubated for 48 hrs by sulforhodamine B assay relative to control; type: functional; conditions: TK-10, 48 h, read-out: Activity
M14 [7] = assay: Growth inhibition of human M14 cells assessed as cell growth at 10^-6 M incubated for 48 hrs by sulforhodamine B assay relative to control; type: functional; conditions: M14, 48 h, read-out: Activity
[8] = read-out: pLC50 (the source's name) (converted)
[9] = read-out: LC50 (the source's name)

Row | Compound | growth at 0.01 µM (SF-539) [%] | growth at 0.01 µM (KM12) [%] | growth at 1 µM (SK-MEL-28) [%] | growth at 1 µM (HOP-62 [1]) [%] | GI50 (Hs-578T) [nM] | TGI (Hs-578T) [nM] | CC50 (Hs-578T) [nM] | growth at 1 µM (DU-145) [%] | IC50 (CCRF-CEM [2]) [nM] | growth at 1 µM (MCF7) [%] | TGI (NCI-H460) [nM] | growth at 0.1 µM (SW-620) [%] | growth at 1 µM (HCT-15) [%] | growth at 0.01 µM (NCI/ADR-RES) [%] | IC50 (HUVEC) [nM] | growth at 0.01 µM (OVCAR-5) [%] | GI50 (RXF 393) [nM] | TGI (RXF 393) [nM] | growth at 0.1 µM (NCI-H322M) [%] | growth at 10 µM (UACC-257) [%] | other results
1 | C#C[C@@]1(O)[C@@H](CO)O[C@@H](n2cc(Cl)c3c(N)ncnc32)[C@@H]1O | 88 to 92 | 85 to 88 | 32 to 43 | 2 to 10 | 463 to 2480 | 7010 to 100000 | > 100000 | 7 to 12 | 12 | 1 to 4 | 226 to 753 | 34 to 50 | 1 | 77 to 82 | 4.9 | 95 to 97 | 299 to 485 | 813 to 2010 | 67 to 80 | 34 to 42 | CC50 (NCI-H460; [8]): > 100000 nM; CC50 (RXF 393; [8]): > 100000 nM; growth at 0.1 µM (HOP-62 [3]): 74 to 86%; GI50 (CCRF-CEM [4]): 239 to 257 nM; CC50 (CCRF-CEM [4]): > 100000 nM; TGI (CCRF-CEM [4]; read-out: TGI): > 100000 nM; TGI (CCRF-CEM [4]; read-out: pTGI): > 100000 nM; growth at 1 µM (CCRF-CEM [5]): 7%
2 | C#C[C@@]1(O)[C@@H](CO)O[C@@H](n2cc(Br)c3c(N)ncnc32)[C@@H]1O | 91 to 93 | 91 to 95 | 61 to 68 | 12 to 29 | 307 to 1350 | 52400 to 100000 | > 100000 | 15 to 16 | 30 | 3 to 5 | 1540 to 5270 | 18 to 45 | 4 to 7 | 80 to 90 | 18 | 98 to 99 | 205 to 479 | 653 to 2290 | 73 to 76 | 37 to 43 | growth at 10 µM (Malme-3M): 5 to 10%; growth at 10 µM (M14 [6]): 6 to 11%; growth at 0.1 µM (U-251): 2 to 11%; growth at 10 µM (BT-549): -44%; growth at 1 µM (NCI-H23): 7 to 13%; growth at 10 µM (TK-10): 12%; growth at 1 µM (M14 [7]): 20 to 24%; GI50 (NCI-H460; read-out: GI50): 17.1 to 50 nM; CC50 (NCI-H460; [9]): > 100000 nM; CC50 (RXF 393; [9]): > 100000 nM; growth at 0.1 µM (HOP-62 [3]): 68 to 86%; GI50 (CCRF-CEM [4]): 140 to 285 nM; CC50 (CCRF-CEM [4]): > 100000 nM; TGI (CCRF-CEM [4]; read-out: TGI): > 100000 nM; TGI (CCRF-CEM [4]; read-out: pTGI): > 100000 nM; growth at 1 µM (CCRF-CEM [5]): 5 to 11%
